Reference: paper PMC3068019 (EMBO Molecular Medicine, 2010)

Legend:
[1] = test system: PGC-1α mRNA, Q111 striatal cells; assay: PGC-1α mRNA by quantitative RT-PCR, Q111 cells; assay type: cell-based, mouse
Procedure, shortened: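 Total RNA (2 µg) from Q7/Q111 striatal cells, run either by TaqMan one-step RNA-to-Ct or by Superscript III reverse transcription followed by TaqMan gene expression assays on real-time PCR. Quantified by the delta-delta CT method, normalised to 18S […].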

Q111 cells = assay: 3-NP toxicity, LIVE/DEAD viability assay, Q111 cells; assay type: cell-based, mouse
HD model mice = details: ref Karpuj et al, 2002; Fox et al, 2004; cited from earlier work
DNAJB10 = details: ref Karpuj et al, 2002; cited from earlier work
glutathione = details: ref Mao et al, 2006; cited from earlier work
Caspase = details: ref Bailey & Johnson, 2006; Jeitner et al, 2005; cited from earlier work
[2] = test system: DNAJ (HSJ1b), striatal neurons; details: ref Borrell-Pages et al, 2006, cited from earlier work
Caenorhabditis elegans = details: ref Borrell-Pages et al, 2006; cited from earlier work
BDNF = details: ref Borrell-Pages et al, 2006; cited from earlier work
PGC-1α = details: ref Milnerwood et al, 2010; Okamoto et al, 2009; cited from earlier work

Compound: CC(/C=C/C(=O)NO)=C\[C@@H](C)C(=O)c1ccc(N(C)C)cc1 [TSA, Trichostatin A]
- effect on PGC-1α mRNA levels [1]: increased the mRNA levels of PGC-1α

Compound: NCCSSCCN [cystamine]
- protection against 3-NP toxicity (Q111 cells; not shown, cell line not stated): protect against 3-NP toxicity
- neuroprotection in HD models (HD model mice): neuroprotective
- DNAJB10 in treated mice (DNAJB10): increased
- glutathione levels (glutathione): increases levels of the versatile antioxidant glutathione
- caspase inhibition (Caspase): caspase inhibition

Compound: NCCS [cysteamine]
- DNAJB10 levels [2]: normalize DNAJB10 levels
- DNAJ (HSJ1b) transcription and protein levels ([2]; striatal neurons in vitro): increased
- protection of worms from toxic effects of mhtt (Caenorhabditis elegans): protected worms
- trafficking of BDNF (BDNF): enhanced

Compound: O=C(O)CC[N+](=O)[O-] [3-NP, 3-nitropropionic acid]
- toxicity of 3-NP, Q111 compared with Q7 cells (Q111 cells; 3-NP 10 mM for 48 h): more toxic to Q111 cells than to Q7 cells

Compound: CC12CC3CC(C)(C1)CC(N)(C3)C2 [memantine]
- transcriptional dysregulation of PGC-1α induced by extrasynaptic glutamate (PGC-1α): appears to prevent transcriptional dysregulation of PGC-1α

Compound: CCCC(=O)O [NaBu, Sodium butyrate]
- effect on PGC-1α mRNA levels [1]: increased the mRNA levels of PGC-1α
